Test results reported in ChEMBL document CHEMBL3872205, “Design, synthesis and evaluation of novel potent angiotensin II receptor 1 antagonists” (Eur J Med Chem, 2016).

Assays:
[1] = AUC (0 to 72 hrs) in Wistar rat plasma at 30 mg/kg, po by HPLC analysis; assay type: ADME, organism-based; parameters: time < 72 hr, dose 30 mg/kg, route oral
In short: (§1)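 Male Wistar rats (180 ± 20 g, n = 6 per group) got one oral dose. Heparinized blood was taken by retro-orbital puncture before dosing and at 0.5–72 h. Plasma was spun at 4000 × g, 4 °C, 10 min, spiked with internal standard and protein-precipitated with acetonitrile. Analysis was reverse-phase C18 HPLC (0.02 mol/L KH2PO4 55%/acetonitrile 45%, 1.0 mL/min). Calibration used 0.1–10 µg/mL, peak-height ratio, weighting concentration^-2.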

[2] = AUC (0 to infinity) in Wistar rat plasma at 30 mg/kg, po by HPLC analysis; assay type: ADME, organism-based; parameters: dose 30 mg/kg, route oral, time infinity; in short: as §1
[3] = Half life in Wistar rat plasma at 10 mg/kg, po by HPLC analysis; assay type: ADME, organism-based
[4] = Half life in Wistar rat plasma at 15 mg/kg, po by HPLC analysis; assay type: ADME, organism-based
[5] = Tmax in Wistar rat plasma at 30 mg/kg, po by HPLC analysis; assay type: ADME, organism-based
In short: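 Male Wistar rats (180 ± 20 g), 6 per dose group, each given a single oral dose. Blood was drawn by retro-orbital puncture into heparin at predose and at 0.5, 1, 2, 4, 6, 8, 12, 24, 48 and 72 h, then spun at 4000 × g and 4 °C. Plasma with internal standard was acetonitrile-precipitated, filtered and run on reverse-phase C18 HPLC (0.02 mol/L KH2PO4 55% / acetonitrile 45%, 1.0 mL/min). Calibration standards were 0.1–10 µg/mL, fitted by peak-height ratio with 1/conc² weighting.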

[6] = Cmax in Wistar rat plasma at 10 mg/kg, po by HPLC analysis; assay type: ADME, organism-based; parameters: dose 10 mg/kg, route oral
[7] = Cmax in Wistar rat plasma at 15 mg/kg, po by HPLC analysis; assay type: ADME, organism-based; parameters: dose 15 mg/kg, route oral
[8] = AUC (0 to infinity) in Wistar rat Heart at 10 mg/kg, po by HPLC analysis; assay type: ADME, organism-based; parameters: dose 10 mg/kg, time infinity, route oral
In short: (§2)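 Wistar rats (180 ± 20 g) were dosed orally at 10, 15 or 30 mg/kg. Heart, liver, spleen, lung, kidney and brain were collected at 0–72 h (n = 6 per point). Tissue was rinsed, blotted and homogenized in saline (0.25 g/1 mL), then spun at 10,000 × g. Supernatant was methanol-extracted, dried under nitrogen at 50 °C, reconstituted in methanol and run on C18 HPLC (acetonitrile 60%/water 40%, 1.0 mL/min).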

[9] = AUC (0 to infinity) in Wistar rat Heart at 15 mg/kg, po by HPLC analysis; assay type: ADME, organism-based; parameters: dose 15 mg/kg, time infinity, route oral; in short: as §2
[10] = Tmax in Wistar rat Heart at 15 mg/kg, po by HPLC analysis; assay type: ADME, organism-based
In short: (§3)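 Male Wistar rats (180 ± 20 g) received a single oral dose of 10, 15 or 30 mg/kg. Tissues were collected at 0, 0.5, 1, 2, 4, 6, 8, 12, 24, 48 and 72 h (n = 6 per point). Samples of 0.25 g were rinsed, then homogenized in saline (0.25 g/1 mL) and centrifuged at 10,000 × g. Supernatant was methanol-extracted, dried under nitrogen at 50 °C and reconstituted in methanol. Analysis was by C18 HPLC (acetonitrile 60% / water 40%, 1.0 mL/min).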

[11] = Tmax in Wistar rat Heart at 30 mg/kg, po by HPLC analysis; assay type: ADME, organism-based; in short: as §3
[12] = AUC (0 to 72 hrs) in Wistar rat liver at 10 mg/kg, po by HPLC analysis; assay type: ADME, organism-based; parameters: time < 72 hr, dose 10 mg/kg, route oral; in short: as §2
[13] = MRT (0 to infinity) in Wistar rat liver at 10 mg/kg, po by HPLC analysis; assay type: ADME, organism-based; in short: as §3
[14] = AUC (0 to 72 hrs) in Wistar rat spleen at 10 mg/kg, po by HPLC analysis; assay type: ADME, organism-based; parameters: dose 10 mg/kg, time < 72 hr, route oral; in short: as §2
[15] = AUC (0 to infinity) in Wistar rat spleen at 10 mg/kg, po by HPLC analysis; assay type: ADME, organism-based; parameters: dose 10 mg/kg, time infinity, route oral; in short: as §2
[16] = AUC (0 to infinity) in Wistar rat spleen at 15 mg/kg, po by HPLC analysis; assay type: ADME, organism-based; parameters: dose 15 mg/kg, route oral, time infinity; in short: as §2
[17] = MRT (0 to 72 hrs) in Wistar rat spleen at 15 mg/kg, po by HPLC analysis; assay type: ADME, organism-based; in short: as §3
[18] = MRT (0 to 72 hrs) in Wistar rat spleen at 30 mg/kg, po by HPLC analysis; assay type: ADME, organism-based; in short: as §3
[19] = Half life in Wistar rat spleen at 15 mg/kg, po by HPLC analysis; assay type: ADME, organism-based
In short: (§4)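 Tissue distribution in male Wistar rats given oral 10, 15 or 30 mg/kg; heart, liver, spleen, lung, kidney and brain collected predose and 0.5–72 h post-dose (n = 6 per time). Tissue rinsed in saline, homogenised 0.25 g/1 mL saline, methanol extraction, dried under nitrogen, reconstituted in methanol. Analysis by reverse-phase C18 HPLC, acetonitrile/water 60:40, 1.0 mL/min, ambient temperature.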

[20] = Cmax in Wistar rat spleen at 15 mg/kg, po by HPLC analysis; assay type: ADME, organism-based; parameters: dose 15 mg/kg, route oral; in short: as §4
[21] = AUC (0 to 72 hrs) in Wistar rat lung at 30 mg/kg, po by HPLC analysis; assay type: ADME, organism-based; parameters: time < 72 hr, dose 30 mg/kg, route oral; in short: as §2
[22] = MRT (0 to 72 hrs) in Wistar rat lung at 15 mg/kg, po by HPLC analysis; assay type: ADME, organism-based; in short: as §3
[23] = MRT (0 to infinity) in Wistar rat lung at 15 mg/kg, po by HPLC analysis; assay type: ADME, organism-based; in short: as §3
[24] = Half life in Wistar rat lung at 30 mg/kg, po by HPLC analysis; assay type: ADME, organism-based; in short: as §4
[25] = Tmax in Wistar rat lung at 15 mg/kg, po by HPLC analysis; assay type: ADME, organism-based; in short: as §3
[26] = Cmax in Wistar rat lung at 30 mg/kg, po by HPLC analysis; assay type: ADME, organism-based; parameters: dose 30 mg/kg, route oral; in short: as §4
[27] = AUC (0 to 72 hrs) in Wistar rat kidney at 30 mg/kg, po by HPLC analysis; assay type: ADME, organism-based; parameters: time < 72 hr, dose 30 mg/kg, route oral; in short: as §2
[28] = AUC (0 to infinity) in Wistar rat kidney at 10 mg/kg, po by HPLC analysis; assay type: ADME, organism-based; parameters: dose 10 mg/kg, time infinity, route oral; in short: as §2
[29] = MRT (0 to infinity) in Wistar rat kidney at 30 mg/kg, po by HPLC analysis; assay type: ADME, organism-based; in short: as §3
[30] = Half life in Wistar rat kidney at 10 mg/kg, po by HPLC analysis; assay type: ADME, organism-based; in short: as §4
[31] = Tmax in Wistar rat kidney at 15 mg/kg, po by HPLC analysis; assay type: ADME, organism-based; in short: as §3
[32] = AUC (0 to 72 hrs) in Wistar rat brain at 30 mg/kg, po by HPLC analysis; assay type: ADME, organism-based; parameters: dose 30 mg/kg, time < 72 hr, route oral; in short: as §2
[33] = MRT (0 to 72 hrs) in Wistar rat brain at 10 mg/kg, po by HPLC analysis; assay type: ADME, organism-based; in short: as §4
[34] = Tmax in Wistar rat brain at 10 mg/kg, po by HPLC analysis; assay type: ADME, organism-based; in short: as §3
[35] = Toxicity in ICR mouse assessed as mortality at 1875 mg/kg, ig after 2 weeks; assay type: organism-based; conditions: in vivo, po
[36] = Toxicity in ig dosed ICR mouse assessed as mortality after 2 weeks; assay type: organism-based; conditions: in vivo, po
Mus musculus = assay: Toxicity in ICR mouse assessed as change in body weight at 1200 mg/kg, po after 2 weeks; assay type: organism-based; conditions: in vivo, 336 h

**Q.** For CCCCC1=NC2(CCCC2)C(=O)N1Cc1ccc2c(ccn2-c2ccccc2-c2nnn[nH]2)c1, which AUC(0-t) at 72 h [1] is on record?
**A.** 89500 ng·h/mL

**Q.** And the AUC(0-inf) [2]?
**A.** 88800 ng·h/mL

**Q.** What about the half-life [3] of the same compound?
**A.** 9.93 h

**Q.** And the half-life [4]?
**A.** 9.03 h

**Q.** And the Tmax [5]?
**A.** 5 h

**Q.** And the Cmax [6]?
**A.** 856 ng/mL

**Q.** What about the Cmax [7] of the same compound?
**A.** 2950 ng/mL

**Q.** What about the AUC(0-inf) [8] of the same compound?
**A.** 962 ng·h/mL

**Q.** And the AUC(0-inf) [9]?
**A.** 6700 ng·h/mL

**Q.** And the Tmax [10]?
**A.** 4.67 h

**Q.** What about the Tmax [11] of the same compound?
**A.** 4.8 h

**Q.** And the AUC(0-t) at 72 h [12]?
**A.** 3070 ng·h/mL

**Q.** What about the MRT inf [13] of the same compound?
**A.** 3.58 h

**Q.** What about the AUC(0-t) at 72 h [14] of the same compound?
**A.** 9470 ng·h/mL

**Q.** And the AUC(0-inf) [15]?
**A.** 11700 ng·h/mL

**Q.** And the AUC(0-inf) [16]?
**A.** 12000 ng·h/mL

**Q.** And the MRT last [17]?
**A.** 9.71 h

**Q.** What about the MRT last [18] of the same compound?
**A.** 13.3 h

**Q.** And the half-life [19]?
**A.** 7.57 h

**Q.** And the Cmax [20]?
**A.** 2360 ng/mL

**Q.** What about the AUC(0-t) at 72 h [21] of the same compound?
**A.** 2360 ng·h/mL

**Q.** What about the MRT last [22] of the same compound?
**A.** 6.64 h

**Q.** And the MRT inf [23]?
**A.** 3.64 h

**Q.** What about the half-life [24] of the same compound?
**A.** 2.35 h

**Q.** And the Tmax [25]?
**A.** 1 h

**Q.** And the Cmax [26]?
**A.** 396 ng/mL

**Q.** And the AUC(0-t) at 72 h [27]?
**A.** 22400 ng·h/mL

**Q.** What about the AUC(0-inf) [28] of the same compound?
**A.** 10800 ng·h/mL

**Q.** What about the MRT inf [29] of the same compound?
**A.** 24.1 h

**Q.** What about the half-life [30] of the same compound?
**A.** 26.9 h

**Q.** And the Tmax [31]?
**A.** 2.33 h

**Q.** What about the AUC(0-t) at 72 h [32] of the same compound?
**A.** 1790 ng·h/mL

**Q.** And the MRT last [33]?
**A.** 8.1 h

**Q.** And the Tmax [34]?
**A.** 6.67 h

**Q.** And the mortality at 336 h [35]?
**A.** 60%

**Q.** And the LD50 at 336 h [36]?
**A.** 1550 mg/kg

**Q.** And the Activity (Mus musculus)?
**A.** Non-Toxic
